In ChEMBL document CHEMBL5506013, “Mitochondria-Selective Dicationic Small-Molecule Ligand Targeting G-Quadruplex Structures for Human Colorectal Cancer Therapy” (J Med Chem, 2024):
Active and inactive are the calls of the source. The calls are words filed in the database; no cut-off is given here.

Columns and labels:
Quadruplex DNA [1] = experiment: Binding affinity to mito 78 G4 DNA (unknown origin) assessed as dissociation constant measured upto 450 secs by surface plasmon resonance assay; format: nucleic-acid assay
Quadruplex DNA [2] = experiment: Binding affinity to mito 55 G4 DNA (unknown origin) assessed as dissociation constant measured upto 450 secs by surface plasmon resonance assay; format: nucleic-acid assay
Procedure, shortened: (§1)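 Surface plasmon resonance in buffer at 25 °C. Four G4-mtDNAs (Mito 78, Mito 55, Mito 29, Mito 0.5-16) and the hairpin HP19 served as substrates. Kd was derived from the sensorgrams.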

Quadruplex DNA [3] = experiment: Binding affinity to mito 29 G4 DNA (unknown origin) assessed as dissociation constant measured upto 450 secs by surface plasmon resonance assay; format: nucleic-acid assay; procedure, shortened: as §1
Quadruplex DNA [4] = experiment: Binding affinity to mito 0.5-16 G4 DNA (unknown origin) assessed as dissociation constant measured upto 450 secs by surface plasmon resonance assay; format: nucleic-acid assay; procedure, shortened: as §1
DNA = experiment: Binding affinity to HP19 DNA (non-G4 DNA) (unknown origin) assessed as dissociation constant measured upto 450 secs by surface plasmon resonance assay; format: nucleic-acid assay; procedure, shortened: as §1
HCT-116 = experiment: Antiproliferative activity against human HCT-116 cells measured after 48 hrs by MTT assay; format: functional, cell-based; conditions: for IC50: HCT-116, 48 h
Procedure, shortened: (§2)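 Cells exposed to the ligands for 48 h. Viability was read by MTT, and the IC50 was derived from the response.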

LoVo = experiment: Antiproliferative activity against human LoVo cells measured after 48 hrs by MTT assay; format: functional, cell-based; procedure, shortened: as §2
HeLa = experiment: Antiproliferative activity against human HeLa cells measured after 48 hrs by MTT assay; format: functional, cell-based; procedure, shortened: as §2
HepG2 = experiment: Antiproliferative activity against human HepG2 cells measured after 48 hrs by MTT assay; format: functional, cell-based; conditions: HepG2, 48 h; procedure, shortened: as §2
PANC-1 = experiment: Antiproliferative activity against human PANC-1 cells measured after 48 hrs by MTT assay; format: functional, cell-based; conditions: PANC-1, 48 h; procedure, shortened: as §2
MDA-MB-231 = experiment: Antiproliferative activity against human MDA-MB-231 cells measured after 48 hrs by MTT assay; format: functional, cell-based; conditions: MDA-MB-231, 48 h; procedure, shortened: as §2
[5] = (§3) Antiproliferative activity against human HFF-1 cells measured after 48 hrs by MTT assay; format: toxicity, cell-based; conditions: HFF-1 cells; procedure, shortened: as §2
[6] = (§4) Antiproliferative activity against human BJ cells measured after 48 hrs by MTT assay; format: toxicity, cell-based; conditions: BJ cells; procedure, shortened: as §2
HFF-1 = experiment: as §3; format: toxicity, cell-based; conditions: hff-1, 48 h, time 48 hrs; procedure, shortened: as §2
BJ = experiment: as §4; format: toxicity, cell-based; conditions: bj, 48 h; procedure, shortened: as §2
Quadruplex DNA [7] = experiment: Binding affinity to mito 29 G4 DNA (unknown origin) at 5 uM by fluorescence titration based analysis; format: nucleic-acid assay
Procedure, shortened: (§5)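 Oligonucleotides were pre-annealed at 95 °C for 10 min, then cooled slowly. Ligand (5 uM) was mixed with 20 uM DNA in buffer. Emission was collected over 550–800 nm, and enhancement was taken at 650 nm as F/F0.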

Quadruplex DNA [8] = experiment: Binding affinity to mito 56 G4 DNA (unknown origin) at 5 uM by fluorescence titration based analysis; format: nucleic-acid assay; procedure, shortened: as §5
Quadruplex DNA [9] = experiment: Binding affinity to mito 132 G4 DNA (unknown origin) at 5 uM by fluorescence titration based analysis; format: nucleic-acid assay; procedure, shortened: as §5
Quadruplex DNA [10] = experiment: Binding affinity to mito 05-15 G4 DNA (unknown origin) at 5 uM by fluorescence titration based analysis; format: nucleic-acid assay; procedure, shortened: as §5
Quadruplex DNA [11] = experiment: Binding affinity to mito 05-18 G4 DNA (unknown origin) at 5 uM by fluorescence titration based analysis; format: nucleic-acid assay; procedure, shortened: as §5
Quadruplex DNA [12] = experiment: Binding affinity to mito 81 G4 DNA (unknown origin) at 5 uM by fluorescence titration based analysis; format: nucleic-acid assay
Procedure, shortened: (§6)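 Fluorescence titration in buffer. Ligand at 5 uM mixed with 20 uM pre-annealed DNA (95 °C for 10 min, slow cooling). Emission collected at 550-800 nm and monitored at 650 nm. Result reported as fold enhancement F/F0 over ligand alone.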

Quadruplex DNA [13] = experiment: Binding affinity to mito 78 G4 DNA (unknown origin) at 5 uM by fluorescence titration based analysis; format: nucleic-acid assay; procedure, shortened: as §6
[14] = Drug uptake in living human HCT-116 cells assessed as increase in fluorescent signal in subnuclear region at 4 uM incubated for 1 hrs by Hoechst33342 staining based analysis; format: ADME, cell-based; conditions: hct-116, 1 h
[15] = Drug uptake in living human HCT-116 cells at 4 uM incubated for 1 hrs by Hoechst33342 staining based analysis; format: ADME, cell-based; conditions: hct-116, 1 h

SMILES	Kd (Quadruplex DNA [1]) [µM]	Kd (Quadruplex DNA [2]) [µM]	Kd (Quadruplex DNA [3]) [µM]	Kd (Quadruplex DNA [4]) [µM]	Kd (DNA) [µM]	IC50 (HCT-116) [µM]	IC50 (LoVo) [µM]	IC50 (HeLa) [µM]	IC50 (HepG2) [µM]	IC50 (PANC-1) [µM]	IC50 (MDA-MB-231) [µM]	IC50 at 48 h [5] [µM]	IC50 at 48 h [6] [µM]	other results
C[n+]1c(/C=C/c2ccc(N3CCCCC3)cc2)ccc2ccccc21.[I-]	–	–	–	–	–	–	–	–	–	–	–	–	–	Activity (HCT-116): inactive; Activity (HFF-1): Toxic; Activity (BJ): Toxic; Activity (Quadruplex DNA [7]): Active; Activity (Quadruplex DNA [8]): Active; Activity (Quadruplex DNA [9]): Active; Activity (Quadruplex DNA [10]): Active; Activity (Quadruplex DNA [11]): Active; Activity (Quadruplex DNA [12]): Active; Activity (Quadruplex DNA [13]): Active; Drug uptake [14]: Active; Drug uptake [15]: Not Active
CCCC[n+]1c(/C=C/c2ccc(N3CCCCC3)cc2)ccc2ccccc21.[I-]	–	–	–	–	–	–	–	–	–	–	–	–	–	Activity (HCT-116): inactive; Activity (HFF-1): Toxic; Activity (BJ): Toxic; Activity (Quadruplex DNA [7]): Active; Activity (Quadruplex DNA [8]): Active; Activity (Quadruplex DNA [9]): Active; Activity (Quadruplex DNA [10]): Active; Activity (Quadruplex DNA [11]): Active; Activity (Quadruplex DNA [12]): Active; Activity (Quadruplex DNA [13]): Active; Drug uptake [14]: Active; Drug uptake [15]: Not Active
C(=C\c1ccc2ccccc2[n+]1CCCCCCCC[n+]1c(/C=C/c2ccc(N3CCCC3)cc2)ccc2ccccc21)/c1ccc(N2CCCC2)cc1	0.13	0.17	0.15	0.41	> 2	5.4	15	22.1	> 40	20.5	> 40	31.1	31.4	–
CN(C)c1ccc(/C=C/c2ccc3ccccc3[n+]2CCCCCCCC[n+]2c(/C=C/c3ccc(N(C)C)cc3)ccc3ccccc32)cc1	0.03	0.13	0.14	0.11	> 2	17.2	15.4	29.5	> 40	> 40	> 40	22.7	> 40	–
CSc1ccc(/C=C/c2ccc3ccccc3[n+]2CCCCCCCC[n+]2c(/C=C/c3ccc(SC)cc3)ccc3ccccc32)cc1	0.05	0.46	0.34	0.15	> 2	24.7	> 40	> 40	> 40	> 40	> 40	34.7	> 40	–
C(=C\c1ccc2ccccc2[n+]1CCCCCCCC[n+]1c(/C=C/c2ccccc2)ccc2ccccc21)/c1ccccc1	0.29	0.58	0.5	1.02	> 2	> 40	> 40	> 40	> 40	> 40	> 40	28.3	> 40	–

Further lines, with some results ahead:

Kd (Quadruplex DNA [1]) [µM]	Kd (Quadruplex DNA [2]) [µM]	Kd (Quadruplex DNA [3]) [µM]	Kd (Quadruplex DNA [4]) [µM]	Kd (DNA) [µM]	IC50 (HCT-116) [µM]	IC50 (LoVo) [µM]	IC50 (HeLa) [µM]	IC50 (HepG2) [µM]	IC50 (PANC-1) [µM]	IC50 (MDA-MB-231) [µM]	SMILES	IC50 at 48 h [5] [µM]	IC50 at 48 h [6] [µM]	other results
0.07	0.91	0.72	1.17	> 2	27.4	> 40	> 40	> 40	> 40	> 40	Cc1ccc(/C=C/c2ccc3ccccc3[n+]2CCCCCCCC[n+]2c(/C=C/c3ccc(C)cc3)ccc3ccccc32)cc1	> 40	> 40	–
1.84	0.22	0.14	> 2	> 2	8	> 40	34.6	37.3	> 40	> 40	C(=C\c1ccc2ccccc2[n+]1CCCCCCCC[n+]1c(/C=C/c2cc3ccccc3[nH]2)ccc2ccccc21)/c1cc2ccccc2[nH]1	> 40	> 40	–
0.12	0.47	0.24	0.28	1.86	29.2	35.4	> 40	> 40	> 40	> 40	C(=C\c1ccc2ccccc2[n+]1CCCCCCCC[n+]1c(/C=C/c2ccc(N3CCOCC3)cc2)ccc2ccccc21)/c1ccc(N2CCOCC2)cc1	> 40	> 40	–
0.02	0.52	0.21	0.96	> 2	8.5	> 40	32.1	25.3	> 40	> 40	CCn1c2ccccc2c2cc(/C=C/c3ccc4ccccc4[n+]3CCCCCCCC[n+]3c(/C=C/c4ccc5c(c4)c4ccccc4n5CC)ccc4ccccc43)ccc21	> 40	> 40	–
0.08	0.61	0.23	0.25	> 2	19.8	> 40	23.3	> 40	> 40	> 40	C(=C\c1ccc2ccccc2[n+]1CCCCCCCC[n+]1c(/C=C/c2c[nH]c3ccccc23)ccc2ccccc21)/c1c[nH]c2ccccc12	> 40	> 40	–
